Reference: ChEMBL document CHEMBL1833919, “Does the combination of optimal substitutions at the C²-, N⁵- and N⁸-positions of the pyrazolo-triazolo-pyrimidine scaffold guarantee selective modulation of the human A₃ adenosine receptors?” (Bioorg Med Chem, 2011)

Tests used:
Adenosine receptor A1 = target: T1, Adenosine receptor A1 (Homo sapiens, UniProt P30542); experiment: Displacement of [3H]CCPA from human recombinant adenosine A1 receptor expressed in CHO cells after 3 hrs; type: cell-based
T1 sequence (P30542 whole entry): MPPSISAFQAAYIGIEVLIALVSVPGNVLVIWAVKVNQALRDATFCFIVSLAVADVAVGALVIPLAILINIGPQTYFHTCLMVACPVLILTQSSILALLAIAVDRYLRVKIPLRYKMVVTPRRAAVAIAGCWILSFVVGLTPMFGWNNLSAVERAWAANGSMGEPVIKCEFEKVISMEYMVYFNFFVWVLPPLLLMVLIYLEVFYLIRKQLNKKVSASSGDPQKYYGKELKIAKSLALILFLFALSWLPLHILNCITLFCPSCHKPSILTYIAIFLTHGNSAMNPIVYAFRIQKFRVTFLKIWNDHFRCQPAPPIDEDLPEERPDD
Method in brief: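 CHO membranes (two-step spin, stored -80 °C), 20 μg protein, incubated 3 h at 25 °C in 200 μL 50 mM Tris/HCl pH 7.4 with 1 nM [3H]CCPA, 0.2 U/mL adenosine deaminase and a range of test concentrations. Nonspecific binding with 1 mM theophylline. Filtration and scintillation counting. Ki by Cheng-Prusoff; n = 3-6, geometric means, 95% CI.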

Adenosine receptor A2a = Adenosine receptor A2a (Homo sapiens, UniProt P29274); experiment: Displacement of [3H]NECA from human recombinant adenosine 2A receptor expressed in CHO cells after 3 hrs; type: cell-based
Method in brief: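 Membranes at 50 μg protein, incubated 3 h at 25 °C in 50 mM Tris/HCl, 10 mM MgCl2, pH 7.4 with 30 nM [3H]NECA and varied test concentrations. 100 μM R-PIA defined nonspecific binding. Bound ligand separated on glass-fiber filters and counted. Ki by Cheng-Prusoff; n = 3-6, geometric means, 95% CI.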

Adenosine receptor A2b = target: T2, Adenosine receptor A2b (Homo sapiens, UniProt P29275); experiment: Antagonist activity human recombinant adenosine 2B receptor expressed in CHO cells assessed as inhibition of NECA-stimulated adenylyl cyclase activity; type: functional, cell-based
T2 sequence (P29275 whole entry): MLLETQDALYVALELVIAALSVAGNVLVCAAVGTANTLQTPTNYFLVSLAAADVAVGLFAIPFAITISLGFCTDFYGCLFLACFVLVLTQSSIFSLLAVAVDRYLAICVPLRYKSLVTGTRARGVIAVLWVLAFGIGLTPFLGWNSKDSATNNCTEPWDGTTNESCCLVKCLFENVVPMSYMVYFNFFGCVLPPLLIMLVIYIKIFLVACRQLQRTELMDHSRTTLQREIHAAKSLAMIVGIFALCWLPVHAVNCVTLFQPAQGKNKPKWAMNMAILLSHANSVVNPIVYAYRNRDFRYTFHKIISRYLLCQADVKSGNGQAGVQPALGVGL
Method in brief: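 Membranes from hA2B-expressing CHO cells, single 54,000g 30-min spin, resuspended in 50 mM Tris/HCl pH 7.4 and used at once. Incubated 20 min with about 150,000 cpm [α-32P]ATP, no EGTA or NaCl. IC50 from concentration-dependent inhibition of NECA-stimulated adenylyl cyclase, converted to Ki; n = 3-6, geometric means with 95% confidence limits.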

Adenosine receptor A3 = target: T3, Adenosine receptor A3 (Homo sapiens, UniProt P0DMS8); experiment: Displacement of [3H]NECA from human recombinant adenosine A3 receptor expressed in CHO cells after 3 hrs; type: cell-based
T3 sequence (P0DMS8 whole entry): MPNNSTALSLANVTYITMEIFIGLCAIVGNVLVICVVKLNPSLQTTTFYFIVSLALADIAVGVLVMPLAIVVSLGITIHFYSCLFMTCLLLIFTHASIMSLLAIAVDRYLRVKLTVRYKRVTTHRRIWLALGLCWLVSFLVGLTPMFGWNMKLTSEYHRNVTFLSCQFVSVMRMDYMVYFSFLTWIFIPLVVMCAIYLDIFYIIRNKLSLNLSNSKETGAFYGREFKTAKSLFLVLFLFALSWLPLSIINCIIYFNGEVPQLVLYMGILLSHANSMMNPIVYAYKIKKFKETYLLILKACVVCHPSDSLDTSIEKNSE
Method in brief: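 20 μg membrane protein in 50 mM Tris/HCl, 1 mM EDTA, 10 mM MgCl2, pH 8.25 with 10 nM [3H]NECA and test compound over a concentration range, 3 h at 25 °C. Nonspecific binding with 100 μM R-PIA. Filtration, then counting. Ki via Cheng-Prusoff; n = 3-6, geometric means with 95% CI.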

[1] = target: Adenosine receptors; A1 & A3 (Homo sapiens) (UniProt P30542+P0DMS8); experiment: Selectivity ratio of Ki for human recombinant adenosine A1 receptor to Ki for human recombinant adenosine A3 receptor
Homo sapiens = species on record: Homo sapiens; experiment: Selectivity ratio of Ki for human recombinant adenosine 2a receptor to Ki for human recombinant adenosine A3 receptor

Sequence of Adenosine receptor A2a (P29274 whole entry): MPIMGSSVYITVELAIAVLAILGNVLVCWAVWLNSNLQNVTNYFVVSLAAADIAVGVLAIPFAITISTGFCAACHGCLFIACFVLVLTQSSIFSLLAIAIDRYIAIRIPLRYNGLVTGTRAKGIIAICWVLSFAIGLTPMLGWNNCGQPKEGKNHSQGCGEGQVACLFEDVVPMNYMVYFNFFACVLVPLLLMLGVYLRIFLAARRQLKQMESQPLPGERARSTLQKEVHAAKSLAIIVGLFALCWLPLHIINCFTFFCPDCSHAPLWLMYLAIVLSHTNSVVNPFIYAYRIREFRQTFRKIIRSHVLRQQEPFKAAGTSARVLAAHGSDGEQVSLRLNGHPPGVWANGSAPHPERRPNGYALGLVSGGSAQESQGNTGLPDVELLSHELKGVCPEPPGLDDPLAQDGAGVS

Row | SMILES | Ki (Adenosine receptor A1) [nM] | Ki (Adenosine receptor A2a) [nM] | Ki (Adenosine receptor A2b) [nM] | Ki (Adenosine receptor A3) [nM] | Ratio Ki [1] | Ratio Ki (Homo sapiens)
1 | O=C(Cc1ccccc1)Nc1nc2nn(CCc3ccccc3)cc2c2nc(-c3ccc(Cl)cc3)nn12 | 932 | 3090 | > 30000 |  | 110 | 364
2 | COc1ccc(NC(=O)Nc2nc3nn(C)cc3c3nc(-c4ccc(Br)cc4)nn23)cc1 | > 10000 | 8400 | > 10000 | 1.95 | > 5130 | 4310
3 | Cn1cc2c(nc(NC(=O)Nc3ccc(F)cc3)n3nc(-c4ccc(C(F)(F)F)cc4)nc23)n1 | 4420 | > 30000 | > 10000 | 1.91 | 2310 | > 15700
4 | COc1ccc(-c2nc3c4cn(CCc5ccccc5)nc4nc(NC(=O)c4ccccc4)n3n2)cc1 | 831 | 25200 | > 10000 | 28.9 | 28.8 | 872
5 | Cn1cc2c(nc(N)n3nc(-c4ccc(-c5ccccc5)cc4)nc23)n1 | > 100000 | > 30000 | > 10000 | 147 | > 680 | > 204
6 | O=C(Cc1ccccc1)Nc1nc2nn(CCc3ccccc3)cc2c2nc(-c3ccco3)nn12 |  |  |  | 45 | 2.67 | 1.33
7 | O=C(Cc1ccccc1)Nc1nc2nn(CCc3ccccc3)cc2c2nc(-c3ccccc3)nn12 | 192 | 614 | > 30000 | 3.02 | 63.6 | 203
8 | O=C(Nc1nc2nn(CCc3ccccc3)cc2c2nc(-c3ccc(F)cc3)nn12)c1ccccc1 | 395 | 4040 | > 30000 | 17.1 | 23.1 | 236
9 | O=C(Cc1ccccc1)Nc1nc2nn(CCc3ccccc3)cc2c2nc(-c3ccc(F)cc3)nn12 | 232 | 571 | > 30000 | 3.34 | 69.5 | 171
10 | O=C(Nc1nc2nn(CCc3ccccc3)cc2c2nc(-c3ccc(Cl)cc3)nn12)c1ccccc1 | 221 | 19400 | > 30000 | 11.4 | 19.4 | 1700
11 | Cn1cc2c(nc(N)n3nc(-c4ccc(C(F)(F)F)cc4)nc23)n1 | > 100000 | 6930 | > 10000 | 304 | > 329 | 22.8
12 | COc1ccc(NC(=O)Nc2nc3nn(C)cc3c3nc(-c4ccc(C(F)(F)F)cc4)nn23)cc1 | > 100000 | > 100000 | > 10000 | 2.36 | > 42400 | > 42400
13 | O=C(Cc1ccccc1)Nc1nc2nn(CCc3ccccc3)cc2c2nc(-c3ccc(Br)cc3)nn12 | > 10000 | > 10000 | > 10000 | > 10000 |  | 

More lines, now with the values ahead:

Row | Ki (Adenosine receptor A1) [nM] | Ki (Adenosine receptor A2a) [nM] | Ki (Adenosine receptor A2b) [nM] | Ki (Adenosine receptor A3) [nM] | Ratio Ki [1] | Ratio Ki (Homo sapiens) | SMILES
14 | > 30000 | 5930 | > 10000 | 1.72 | > 17400 | 3450 | Cn1cc2c(nc(NC(=O)Nc3ccc(F)cc3)n3nc(-c4ccc(Br)cc4)nc23)n1
15 | > 100000 | > 100000 | > 10000 | 4.06 | > 24600 | > 24600 | Cn1cc2c(nc(NC(=O)Nc3ccc(F)cc3)n3nc(-c4ccc(-c5ccccc5)cc4)nc23)n1
16 | > 30000 | > 30000 | > 10000 | 5.9 | > 5090 | > 5090 | Cn1cc2c(nc(NC(=O)Nc3ccccc3)n3nc(-c4ccc(-c5ccccc5)cc4)nc23)n1
17 | 12900 | 36000 | > 10000 | 3.44 | 3750 | 10500 | Cn1cc2c(nc(NC(=O)Nc3ccccc3)n3nc(-c4ccc(C(F)(F)F)cc4)nc23)n1
18 | > 10000 | 2360 | > 10000 | 2.5 | > 4000 | 944 | Cn1cc2c(nc(NC(=O)Nc3ccccc3)n3nc(-c4ccc(Br)cc4)nc23)n1
19 |  |  |  |  | 3710 | 2380 | Cn1cc2c(nc(NC(=O)Nc3ccccc3)n3nc(-c4ccco4)nc23)n1
20 | 6490 | 1460 | > 10000 | 1.33 | 4880 | 1100 | COc1ccc(NC(=O)Nc2nc3nn(C)cc3c3nc(-c4ccc(Cl)cc4)nn23)cc1
21 | > 100000 | > 100000 | > 10000 | 2.1 | > 47600 | > 47600 | COc1ccc(NC(=O)Nc2nc3nn(C)cc3c3nc(-c4ccc(-c5ccccc5)cc4)nn23)cc1
22 | 5550 | 987 | > 10000 | 1.71 | 3250 | 577 | Cn1cc2c(nc(NC(=O)Nc3ccccc3)n3nc(-c4ccc(Cl)cc4)nc23)n1
23 | > 30000 | 1060 | > 10000 | 5.3 | > 5660 | 200 | Cn1cc2c(nc(NC(=O)Nc3ccc(F)cc3)n3nc(-c4ccc(Cl)cc4)nc23)n1
